According to article PMC3114641 (ACS medicinal chemistry letters, 2011):
pKd: −log10 of the molar value. Read-outs that look alike come from different tables or passages of the source.

Experiments:
[1] = biological target: T1, chicken riboflavin binding protein (RfBP) (Gallus gallus, UniProt P02752); test: Isothermal titration calorimetry; conditions: ITC; for KD: KD = 1/KA
T1 sequence (P02752 18-238): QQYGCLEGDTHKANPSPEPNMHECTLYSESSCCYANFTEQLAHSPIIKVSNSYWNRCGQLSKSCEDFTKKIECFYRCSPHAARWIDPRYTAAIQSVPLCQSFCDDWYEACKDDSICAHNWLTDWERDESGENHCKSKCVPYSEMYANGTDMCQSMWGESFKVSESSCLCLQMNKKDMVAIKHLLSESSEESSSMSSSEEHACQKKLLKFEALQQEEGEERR

RfBP [2] = biological target: T2, RfBP (Gallus gallus, UniProt P02752); test: SPR solution competition: inhibition of RfBP adsorption to RF; format: binding, chicken
T2 sequence (P02752 18-238): T1 sequence (P02752 18-238)

RfBP [3] = conditions: fluorescence quenching, cited from earlier work
RfBP [4] = biological target: T2, RfBP; test: SPR direct binding of RfBP to ligand 1 immobilized on CM5 sensor chip; parameters: species or system chicken
Outline: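 Chicken RfBP was injected at 33.0 to 3.70 μM in HBS-EP buffer (pH 7.4) over a CM5 chip with an immobilized riboflavin-linker conjugate. Sensorgrams were fitted globally to a 1:1 Langmuir model to give kon and koff, and KD was derived from these kinetics. KD was also obtained by Scatchard analysis of bound RfBP against RfBP concentration.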

[5] = PBS pH 7.4, 25°C, calculated estimate
[6] = PBS pH 7.4, 25°C, calculated estimate (Table 2)
[7] = 0.1M NaAc pH 4.0, 25°C, calculated estimate
[8] = 0.1M Phosphate pH 7.4, 25°C, calculated estimate
[9] = 0.1M Tris pH 9.0, 25°C, calculated estimate

For `CN(C)CCCN1c2ccccc2Sc2ccc(Cl)cc21` [Chlorpromazine, chlorpromazine], the “binding affinity towards the RfBP” value [1] was “no binding affinity” and the KD ([1]; PBS pH 7.4, 25°C) was “No Binding Observed”.
With `Cc1cc2nc3c(=O)[nH]c(=O)nc-3n(C)c2cc1C` [Lumiflavin, lumiflavin] the “n (binding stoichiometry)” value ([1]; PBS pH 7.4, 25°C) was 1.08 ±0.07, the ΔH ([1]; PBS pH 7.4, 25°C) was -48.2 ± 7.2 kJ/mol and the ΔG [1, 5] was -41.2 kJ/mol. The ΔS [1, 6] was −0.02 kJ mol^−1 K^−1.
For `OCCN1CCN(CCCN2c3ccccc3Sc3ccc(Cl)cc32)CC1` [Perphenazine, perphenazine], the “binding affinity towards the RfBP” value [1] was “no binding affinity” and the KD ([1]; PBS pH 7.4, 25°C) was “No Binding Observed”.
With `Cc1cc2nc3c(=O)[nH]c(=O)nc-3n(C[C@H](O)[C@H](O)[C@H](O)CO)c2cc1C` [RF, riboflavin] the “n (binding stoichiometry)” value ([1]; 0.1M NaAc pH 4.0, 25°C) was 0.70±0.04, the ΔH ([1]; 0.1M NaAc pH 4.0, 25°C) was -100.7 ± 10.4 kJ/mol and the ΔG [1, 7] was -41.8 kJ/mol. The ΔS [1, 7] was -0.20 kJ/mol, the “n (binding stoichiometry)” value ([1]; 0.1M Phosphate pH 7.4, 25°C) was 0.81±0.03 and the ΔH ([1]; 0.1M Phosphate pH 7.4, 25°C) was -82.2 ± 5.7 kJ/mol. The ΔG [1, 8] was -46.6 kJ/mol, the ΔS [1, 8] was -0.12 kJ/mol and the “n (binding stoichiometry)” value ([1]; 0.1M Tris pH 9.0, 25°C) was 0.82±0.03. For the same molecule, the ΔH ([1]; 0.1M Tris pH 9.0, 25°C) was -99.1 ± 9.0 kJ/mol, the ΔG [1, 9] was -42.6 kJ/mol and the ΔS [1, 9] was -0.19 kJ/mol. For the same molecule, the “n (binding stoichiometry)” value ([1]; PBS pH 7.4, 25°C) was 0.78±0.02, the ΔH ([1]; PBS pH 7.4, 25°C) was -91.2 ± 5.7 kJ/mol and the ΔG [1, 5] was -47.5 kJ/mol. For the same molecule, the ΔS ([1]; PBS pH 7.4, 25°C, calculated estimate (Table 1)) was -0.15 kJ/mol, the ΔS [1, 6] was −0.15 kJ mol^−1 K^−1 and the “inhibitory activity, fold more potent than N(3) derivative 1” value (RfBP [2]; SPR Ki comparison) was “approximately 7 fold”. The pKd (RfBP [3]; 0.01M phosphate buffer) was 8.89 and the pKd (RfBP [3]; 0.1 M phosphate buffer) was 8.70.
`Cc1cc2nc3c(=O)n(CC(=O)NCCCN)c(=O)nc-3n(C[C@H](O)[C@H](O)[C@H](O)CO)c2cc1C` [compound 1] gave a pKd (RfBP [4]) of 4.84, a koff (RfBP [4]) of 0.00149 s⁻¹ and a kon (RfBP [4]) of 103 M⁻¹ s⁻¹. For the same molecule, the “inhibition of RfBP adsorption to the surface” value (RfBP [2]; RfBP 11.1 µM, ligand concentrations above ~500 µM) was “approximately 90%”.
